Measurements published in ChEMBL document CHEMBL1144320, “Structure-activity relations of azafluorenone and azaanthraquinone as antimicrobial compounds” (2005).
In brackets after ≈: the same amount, converted by molar mass.

Assays:
Assay type in all cases: functional
[1] = test system: Schizosaccharomyces pombe; experiment: Minimum inhibitory concentration against Schizosaccharomyces pombe
How it was run: (§1)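 Strains: S. cerevisiae IFO 0203, S. pombe IFO 0342, C. utilis OUT 6020, R. rubra IFO 0001, A. niger ATCC 6275, P. chrysogenum IFO 4626, R. chinensis IFO 4768, M. mucedo IFO 7684.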

Mucor mucedo = experiment: Minimum inhibitory concentration against Mucor mucedo; how it was run: as §1
Cyberlindnera jadinii = experiment: Minimum inhibitory concentration against Candida utilis; conditions: Williopsis jadinii; how it was run: as §1
Staphylococcus aureus = experiment: Minimum inhibitory concentration against Staphylococcus aureus
How it was run: (§2)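 MIC by 2-fold broth dilution in peptone medium containing compound; bacteria grown in test tubes at 37 °C for 2 days. Strains: S. aureus NCTC 8530, B. subtilis IFO 3007, E. coli IFO 3545, P. vulgaris IFO 3851, P. aeruginosa IFO 3080.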

Aspergillus niger = experiment: Minimum inhibitory concentration against Aspergillus niger; how it was run: as §1
Escherichia coli = experiment: Minimum inhibitory concentration against Escherichia coli; how it was run: as §2
Saccharomyces cerevisiae = experiment: Minimum inhibitory concentration against Saccharomyces cerevisiae; how it was run: as §1
Proteus vulgaris = experiment: Minimum inhibitory concentration against Proteus vulgaris; how it was run: as §2
[2] = test system: Rhizopus microsporus var. chinensis; experiment: Minimum inhibitory concentration against Rhizopus chinensis; how it was run: as §1
Rhodotorula mucilaginosa = experiment: Minimum inhibitory concentration against Rhodotorula rubra; how it was run: as §1
[3] = Minimum inhibitory concentration against Penicillium chrysogenum; how it was run: as §1
Pseudomonas aeruginosa = experiment: Minimum inhibitory concentration against Pseudomonas aeruginosa; how it was run: as §2
Bacillus subtilis = experiment: Minimum inhibitory concentration against Bacillus subtilis; how it was run: as §2

MIC [1]	MIC (Mucor mucedo)	MIC (Cyberlindnera jadinii)	MIC (Staphylococcus aureus)	MIC (Aspergillus niger)	MIC (Escherichia coli)	MIC (Saccharomyces cerevisiae)	MIC (Proteus vulgaris)	MIC [2]	MIC (Rhodotorula mucilaginosa)	MIC [3]	MIC (Pseudomonas aeruginosa)	MIC (Bacillus subtilis)	SMILES
0.2 µg/mL (≈ 0.888 µM)	6.25 µg/mL (≈ 27.8 µM)	6.25 µg/mL (≈ 27.8 µM)	1.56 µg/mL (≈ 6.93 µM)	3.13 µg/mL (≈ 13.9 µM)	> 100 µg/mL	3.13 µg/mL (≈ 13.9 µM)	25 µg/mL (≈ 111 µM)	6.25 µg/mL (≈ 27.8 µM)	3.13 µg/mL (≈ 13.9 µM)	1.56 µg/mL (≈ 6.93 µM)	3.13 µg/mL (≈ 13.9 µM)	3.13 µg/mL (≈ 13.9 µM)	O=C1c2cnccc2C(=O)c2c(O)cccc21
0.78 µg/mL (≈ 3.46 µM)	3.13 µg/mL (≈ 13.9 µM)	12.5 µg/mL (≈ 55.5 µM)	1.56 µg/mL (≈ 6.93 µM)	3.13 µg/mL (≈ 13.9 µM)	> 100 µg/mL	3.13 µg/mL (≈ 13.9 µM)	25 µg/mL (≈ 111 µM)	12.5 µg/mL (≈ 55.5 µM)	3.13 µg/mL (≈ 13.9 µM)	1.56 µg/mL (≈ 6.93 µM)	3.13 µg/mL (≈ 13.9 µM)	3.13 µg/mL (≈ 13.9 µM)	O=C1c2ccncc2C(=O)c2c(O)cccc21
0.39 µg/mL (≈ 1.81 µM)	3.13 µg/mL (≈ 14.5 µM)	3.13 µg/mL (≈ 14.5 µM)	1.56 µg/mL (≈ 7.25 µM)	0.78 µg/mL (≈ 3.62 µM)	100 µg/mL (≈ 465 µM)	1.56 µg/mL (≈ 7.25 µM)	50 µg/mL (≈ 232 µM)	6.25 µg/mL (≈ 29 µM)	1.56 µg/mL (≈ 7.25 µM)	0.78 µg/mL (≈ 3.62 µM)	1.56 µg/mL (≈ 7.25 µM)	6.25 µg/mL (≈ 29 µM)	O=C1c2cnccc2C(=O)c2sccc21
3.13 µg/mL (≈ 15 µM)	6.25 µg/mL (≈ 29.9 µM)	12.5 µg/mL (≈ 59.8 µM)	6.25 µg/mL (≈ 29.9 µM)	12.5 µg/mL (≈ 59.8 µM)	> 100 µg/mL	12.5 µg/mL (≈ 59.8 µM)	50 µg/mL (≈ 239 µM)	12.5 µg/mL (≈ 59.8 µM)	6.25 µg/mL (≈ 29.9 µM)	3.13 µg/mL (≈ 15 µM)	6.25 µg/mL (≈ 29.9 µM)	3.13 µg/mL (≈ 15 µM)	O=C1c2ccccc2C(=O)c2cnccc21
12.5 µg/mL (≈ 52.3 µM)	25 µg/mL (≈ 105 µM)	25 µg/mL (≈ 105 µM)	12.5 µg/mL (≈ 52.3 µM)	> 100 µg/mL	> 100 µg/mL	100 µg/mL (≈ 418 µM)	100 µg/mL (≈ 418 µM)	> 100 µg/mL	50 µg/mL (≈ 209 µM)	25 µg/mL (≈ 105 µM)	25 µg/mL (≈ 105 µM)	6.25 µg/mL (≈ 26.1 µM)	Cc1cnc2c(c1)C(=O)c1cccc(O)c1C2=O
6.25 µg/mL (≈ 24.5 µM)	12.5 µg/mL (≈ 49 µM)	12.5 µg/mL (≈ 49 µM)	12.5 µg/mL (≈ 49 µM)	50 µg/mL (≈ 196 µM)	> 100 µg/mL	12.5 µg/mL (≈ 49 µM)	100 µg/mL (≈ 392 µM)	12.5 µg/mL (≈ 49 µM)	12.5 µg/mL (≈ 49 µM)	6.25 µg/mL (≈ 24.5 µM)	12.5 µg/mL (≈ 49 µM)	6.25 µg/mL (≈ 24.5 µM)	Cc1ccnc2c1C(=O)c1c(O)ccc(O)c1C2=O
100 µg/mL (≈ 512 µM)	100 µg/mL (≈ 512 µM)	100 µg/mL (≈ 512 µM)	100 µg/mL (≈ 512 µM)	100 µg/mL (≈ 512 µM)	> 100 µg/mL	> 100 µg/mL	100 µg/mL (≈ 512 µM)	> 100 µg/mL	100 µg/mL (≈ 512 µM)	50 µg/mL (≈ 256 µM)	50 µg/mL (≈ 256 µM)	50 µg/mL (≈ 256 µM)	Cc1ccnc2c1-c1ccccc1C2=O
12.5 µg/mL (≈ 52.3 µM)	50 µg/mL (≈ 209 µM)	50 µg/mL (≈ 209 µM)	12.5 µg/mL (≈ 52.3 µM)	> 100 µg/mL	> 100 µg/mL	100 µg/mL (≈ 418 µM)	50 µg/mL (≈ 209 µM)	> 100 µg/mL	50 µg/mL (≈ 209 µM)	25 µg/mL (≈ 105 µM)	25 µg/mL (≈ 105 µM)	12.5 µg/mL (≈ 52.3 µM)	Cc1ccnc2c1C(=O)c1cccc(O)c1C2=O
1.56 µg/mL (≈ 6.52 µM)	12.5 µg/mL (≈ 52.3 µM)	25 µg/mL (≈ 105 µM)	12.5 µg/mL (≈ 52.3 µM)	12.5 µg/mL (≈ 52.3 µM)	> 100 µg/mL	25 µg/mL (≈ 105 µM)	50 µg/mL (≈ 209 µM)	25 µg/mL (≈ 105 µM)	12.5 µg/mL (≈ 52.3 µM)	12.5 µg/mL (≈ 52.3 µM)	6.25 µg/mL (≈ 26.1 µM)	6.25 µg/mL (≈ 26.1 µM)	COc1cccc2c1C(=O)c1ccncc1C2=O
3.13 µg/mL (≈ 13.1 µM)	25 µg/mL (≈ 105 µM)	25 µg/mL (≈ 105 µM)	12.5 µg/mL (≈ 52.3 µM)	12.5 µg/mL (≈ 52.3 µM)	> 100 µg/mL	25 µg/mL (≈ 105 µM)	50 µg/mL (≈ 209 µM)	25 µg/mL (≈ 105 µM)	6.25 µg/mL (≈ 26.1 µM)	12.5 µg/mL (≈ 52.3 µM)	6.25 µg/mL (≈ 26.1 µM)	3.13 µg/mL (≈ 13.1 µM)	COc1cccc2c1C(=O)c1cnccc1C2=O
25 µg/mL (≈ 112 µM)	50 µg/mL (≈ 224 µM)	50 µg/mL (≈ 224 µM)	25 µg/mL (≈ 112 µM)	100 µg/mL (≈ 448 µM)	> 100 µg/mL	100 µg/mL (≈ 448 µM)	50 µg/mL (≈ 224 µM)	> 100 µg/mL	50 µg/mL (≈ 224 µM)	50 µg/mL (≈ 224 µM)	50 µg/mL (≈ 224 µM)	25 µg/mL (≈ 112 µM)	Cc1ccnc2c1C(=O)c1ccccc1C2=O [CLEISTOPHOLINE]
50 µg/mL (≈ 256 µM)	> 100 µg/mL	100 µg/mL (≈ 512 µM)	> 100 µg/mL	100 µg/mL (≈ 512 µM)	> 100 µg/mL	100 µg/mL (≈ 512 µM)	100 µg/mL (≈ 512 µM)	> 100 µg/mL	100 µg/mL (≈ 512 µM)	50 µg/mL (≈ 256 µM)	100 µg/mL (≈ 512 µM)	100 µg/mL (≈ 512 µM)	Cc1ccnc2c1C(=O)c1ccccc1-2 [ONYCHINE]
